Test results reported in publication PMC2810141 (Biochemistry, 2008).
Entries after “also recorded” stand apart in the source; their conditions may differ.

Columns and labels:
human P4H [1] = target: T1, human P4H (Homo sapiens, UniProt P13674); assay: HPLC-based assay of P4H enzymatic activity; assay type: biochemical; conditions: for Product formation as substrate for P4H: HPLC (for Mtp also mass spectrometry), data not shown; for Substrate or Inhibitor: PEG-Gly–Tyr–Yaa–GlyOEt, 50 mM Tris–HCl pH 7.8, P4H 90 nM, α-ketoglutarate 500 μM; for Substrate or Inhibitor / kcat / Km / kcat/KM / kcat/KM relative to that of the Pro-containing peptide: HPLC-based assay; for Substrate or Inhibitor / kcat / Km / kcat/KM: 5 min, 30 °C; for kcat / Km / kcat/KM: pH 7.8, P4H 90 nM, substrate 0.05–3 mM, mean ± SE of three replicates; for kcat / Km: Michaelis–Menten fit
Outline: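 Human P4H from a previously reported preparation at 90 nM, in 50 mM Tris–HCl pH 7.8 with BSA 1 mg/mL, catalase 100 μg/mL, DTT 100 μM, ascorbate 2 mM, FeSO4 50 μM and α-ketoglutarate 500 μM. Started with tetrapeptide (0.05–3 mM; ethanol stock), run 5 min at 30 °C, then boiled 60 s. Triplicates. C18 HPLC; substrate:product ratio from A214; Michaelis–Menten fit.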

human P4H [2] = target: T1, human P4H; assay: [14C]CO2-release assay from [1-14C]α-ketoglutarate; assay type: biochemical; conditions: substrate at 10% of KM; duplicate
Outline: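 Release of [14C]CO2 from [1-14C]α-ketoglutarate. Component levels as in the HPLC assay, except P4H at 395 nM. Each peptide tested at 10% of its KM from the HPLC assay. Run in duplicate; the decarboxylation rate without peptide was subtracted. Rate (μM/min) expressed as % of the Pro-containing peptide.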

P4H = conditions: binds to the enzyme, not hydroxylated; ref [33]; cited from earlier work

T1 sequence (P13674 18-534): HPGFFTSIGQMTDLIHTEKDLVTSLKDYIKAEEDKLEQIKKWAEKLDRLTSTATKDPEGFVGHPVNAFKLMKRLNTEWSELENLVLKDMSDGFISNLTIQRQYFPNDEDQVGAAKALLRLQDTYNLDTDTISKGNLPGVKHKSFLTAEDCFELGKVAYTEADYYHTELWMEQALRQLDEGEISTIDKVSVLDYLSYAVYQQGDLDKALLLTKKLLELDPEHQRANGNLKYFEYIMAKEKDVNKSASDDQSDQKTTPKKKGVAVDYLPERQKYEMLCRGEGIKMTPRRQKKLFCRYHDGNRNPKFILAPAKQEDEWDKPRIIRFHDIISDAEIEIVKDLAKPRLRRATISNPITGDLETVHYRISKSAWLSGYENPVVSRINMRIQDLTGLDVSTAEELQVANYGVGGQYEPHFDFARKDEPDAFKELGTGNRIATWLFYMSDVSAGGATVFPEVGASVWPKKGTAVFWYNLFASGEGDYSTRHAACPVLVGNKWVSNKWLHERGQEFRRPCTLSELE
T1 sequence (P07237 18-508 partner): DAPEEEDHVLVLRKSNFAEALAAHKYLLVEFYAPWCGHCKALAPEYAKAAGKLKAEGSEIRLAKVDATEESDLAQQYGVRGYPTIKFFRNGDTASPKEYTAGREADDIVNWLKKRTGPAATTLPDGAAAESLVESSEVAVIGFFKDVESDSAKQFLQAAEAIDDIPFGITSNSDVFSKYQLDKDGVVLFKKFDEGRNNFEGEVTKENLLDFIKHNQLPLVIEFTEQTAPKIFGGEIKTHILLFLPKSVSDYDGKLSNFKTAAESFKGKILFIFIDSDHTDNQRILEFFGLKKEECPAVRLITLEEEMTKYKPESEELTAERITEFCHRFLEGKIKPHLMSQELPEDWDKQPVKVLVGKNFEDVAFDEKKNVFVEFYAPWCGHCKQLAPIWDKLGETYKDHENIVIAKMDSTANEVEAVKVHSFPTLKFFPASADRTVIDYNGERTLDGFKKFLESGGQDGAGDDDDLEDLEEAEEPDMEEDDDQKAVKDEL

Substance	Product formation as substrate for P4H (human P4H [1])	Substrate or Inhibitor (human P4H [1])	kcat (human P4H [1])	Km (human P4H [1]; SEM)	kcat (human P4H [1]; SEM)	kcat/KM (human P4H [1])	kcat/KM relative to that for dansyl-Gly–Phe–Pro–GlyOEt (human P4H [1]; comparator value from ref [18])	% of Pro (rate of CO2 release) (human P4H [2])	kcat/KM relative to that of the Pro-containing peptide (human P4H [1])	Inhibition of P4H enzymatic activity (P4H)
Cbz-Gly–Tyr–Mtp–GlyOEt	No product was detected	Neither	–	–	–	–	–	–	–	–
PEG-Gly–Tyr–Kep–GlyOEt	not found to be a substrate	neither substrates nor inhibitors; also recorded: Neither	–	–	–	–	–	–	–	–
PEG-Gly–Tyr–Pro–GlyOEt	–	Substrate	6 s⁻¹	580 ± 30 µM	6 ± 0.12 s⁻¹	10 ± 0.6 10^3 M^−1s^−1	3 fold	100%	–	–
PEG-Gly–Tyr–Thp–GlyOEt	–	Substrate	–	6400 ± 1400 µM	7.83 ± 0.983 s⁻¹	1.2 ± 0.3 10^3 M^−1s^−1	–	6%	12%	–
PEG-Gly–Tyr–flp–GlyOEt	No product formation was detected	Substrate	4.17 s⁻¹	1600 ± 300 µM	4.17 ± 0.35 s⁻¹	2.7 ± 0.5 10^3 M^−1s^−1	–	26%	27%	–
polyproline	–	–	–	–	–	–	–	–	–	competitive inhibitor
